# m5-HT2A agonist = agonists of mouse serotonin 5-HT2A receptor (HTR2A); CHO-K1 mHTR2A beta-arrestin complementation, luminescence; percent of 30 µM serotonin response; activation, % at 7.6 µM; hit rate 0.66% among 360,000; AID 624169;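 active = activation above a run cutoff, the mean activation of all tested compounds plus 3 SD, cut at about 14% in these data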
# Arrestin-AP2 inh = human beta-arrestin and AP2 interaction inhibition. FITC-arrestin peptide / GST-AP2 beads, flow cytometry; AP2 beta2 appendage carries R879A mutation. inhibition, % at 10 µM. hit rate 0.31% among 340,000. AID 504490;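 active = inhibition above a set limit, near 3 SD of compounds lacking own fluorescence, cut at about 54% in these data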
#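 Material – AP2 appendage R879A on GSH beads · Buffer or medium – PBS with 0.05% Tween 20 and 0.1% BSA · Probe or stimulus – fluorescein-tagged arrestin peptide at 50 nM final · Incubation – compound with beads 12 min RT, then probe 1 h RT · Detection – high-throughput flow cytometry of beads, ex 488, em 535 nm · Evaluation – percent response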
# Lipid droplet = modulators of hepatic lipid droplet formation; inhibition, % at 6.5 µM; AID 1656; AML12 mouse hepatocytes, oleate lipid droplets, BODIPY imaging; hit rate 0.4% among 240,000;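 active = lipid droplet intensity inhibited by at least 50%, with more than 500 cells counted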
#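 material = mouse AML12 hepatocyte cell line, fixed after treatment | also added = 100 µM oleic acid challenge | doses = compound at 6.5 µM only | schedule = overnight exposure | technique = Image-based BODIPY and DAPI two-channel analysis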
# PfM18AAP inh = PfM18AAP enzyme inhibition | recombinant PfM18AAP, H-Glu-NHMec fluorogenic cleavage | inhibition, % at 7.35 µM | hit rate 1.2% among 290,000 | AID 1822;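 active = inhibition above the campaign mean inhibition over all tested compounds plus 3 SD, cut at about 28% in these data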
# NRP1-CendR mod = modulators of CendR peptide binding to human neuropilin-1; O14786; hit rate 0.85% among 360,000; AID 602438; inhibition, % at 25 µM; FAM-RPARPAR peptide binding to NRP-1, fluorescence polarization;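 active = inhibition or corrected inhibition above about 18%, plus a signal ratio from 0.5 to 1.5, limit read from the data, passing the limit was not always enough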
# Target sequence (O14786 whole entry, looked up): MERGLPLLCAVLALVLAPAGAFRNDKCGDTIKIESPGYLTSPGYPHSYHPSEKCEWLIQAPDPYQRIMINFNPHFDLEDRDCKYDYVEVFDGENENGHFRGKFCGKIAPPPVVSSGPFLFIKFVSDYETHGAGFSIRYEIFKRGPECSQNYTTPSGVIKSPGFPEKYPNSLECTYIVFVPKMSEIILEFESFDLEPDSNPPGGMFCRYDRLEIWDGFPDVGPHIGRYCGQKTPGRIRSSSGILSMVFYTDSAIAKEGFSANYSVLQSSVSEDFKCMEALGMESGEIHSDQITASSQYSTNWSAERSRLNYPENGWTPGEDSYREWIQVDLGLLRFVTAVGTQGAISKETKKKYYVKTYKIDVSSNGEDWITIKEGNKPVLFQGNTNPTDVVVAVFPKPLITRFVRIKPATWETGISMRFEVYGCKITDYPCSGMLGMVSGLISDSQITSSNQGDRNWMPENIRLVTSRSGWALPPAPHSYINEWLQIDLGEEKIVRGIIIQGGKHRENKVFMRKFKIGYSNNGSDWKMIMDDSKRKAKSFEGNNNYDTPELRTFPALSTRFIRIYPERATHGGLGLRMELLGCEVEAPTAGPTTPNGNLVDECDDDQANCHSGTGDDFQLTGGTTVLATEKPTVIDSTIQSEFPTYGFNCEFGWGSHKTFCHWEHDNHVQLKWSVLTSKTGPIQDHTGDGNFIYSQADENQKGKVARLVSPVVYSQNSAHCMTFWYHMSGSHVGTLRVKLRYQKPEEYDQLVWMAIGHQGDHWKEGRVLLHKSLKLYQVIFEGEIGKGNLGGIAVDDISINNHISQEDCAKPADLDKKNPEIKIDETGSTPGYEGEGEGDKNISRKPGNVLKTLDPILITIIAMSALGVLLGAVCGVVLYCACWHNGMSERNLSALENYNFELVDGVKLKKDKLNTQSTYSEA
# sPLA2-III inh = Blocks human group III sPLA2 activity | hit rate 0.56% among 370,000 | inhibition, % at 12.2 µM | Q9NZ20 | AID 743126 | QFRET BODIPY PC-A2 liposome hydrolysis, fluorescence;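 active = inhibition above mean plus 3 SD of compounds lying within the high and low control bounds, cut at about 19% in these data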
# hGIII sPLA2 conf = human GIII-sPLA2 inhibition, confirmation | hit rate 34% among 2,000 | AID 743280 | shares compounds with sPLA2-III inh | inhibition, % at 12.2 µM | recombinant hGIII-sPLA2, BODIPY PC-A2 QFRET fluorescence;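 active = mean inhibition across triplicates above the hit cutoff set in the earlier primary screen, cut at about 19% in these data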
# 535nm interf = 535nm fluorescence interference, HGIII-sPLA2 counter-screen | BODIPY FL product fluorescence interference, QFRET | hit rate 8.5% among 2,000 | shares compounds with sPLA2-III inh | inhibition, % at 12.2 µM;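 active = average inhibition above the solvent-only control mean plus 3 SD, cut at about 6% in these data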
# BODIPY interf DR = counter-screen for HGIII-sPLA2 inhibitors: 535nm fluorescence interference, dose response; shares compounds with sPLA2-III inh; BODIPY FL product fluorescence interference, cell-free; IC50, µM; 240 tested, under 10 active; AID 743455;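 active = IC50 at or below 10 µM; inactive = IC50 above 10 µM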
# Numbers stand for hits; i = inactive; nt = no result shown. Compounds with a hit are over-represented: about 3.3% of the library has one in this group of screens.
SMILES,m5-HT2A agonist,Arrestin-AP2 inh,Lipid droplet,PfM18AAP inh,NRP1-CendR mod,sPLA2-III inh,hGIII sPLA2 conf,535nm interf,others
Cc1ccc(S(=O)(=O)NCc2ccccc2)cc1C(=O)NCC(=O)Nc1c(C)cccc1C,i,nt,nt,nt,i,i,nt,nt,
Cc1ccccc1NC(=O)NC(N)=O,i,i,i,i,i,i,nt,nt,
CC(C)(C)c1ccc(OCCCCCCN2CCNCC2)cc1,i,i,nt,nt,i,23,i,i,
COc1cc(=O)oc(C=O)c1C,nt,nt,nt,nt,nt,i,nt,nt,
CCn1c(-c2nn(-c3ccccc3)ccc2=O)n[nH]c1=S,i,i,i,i,i,24.3,i,i,
CCCCC1(C)OC(=O)C(=Cc2c[nH]c3ccccc23)C(=O)O1 (configuration not stated),i,i,i,i,i,i,nt,nt,
Cc1ccc(C(=O)NC(=S)/C=C2\N(C)c3ccccc3C2(C)C)cc1,i,i,i,i,i,30,45,i,BODIPY interf DR=i
O=C(NNC(=O)c1cc2ccccc2cc1O)Nc1ccc(Br)cc1,i,i,i,i,i,30.9,31.2,6.2,
O=[N+]([O-])c1ccccc1C(=Nc1ccccc1)c1c(O)cc(O)cc1O,i,nt,nt,nt,i,26.1,i,i,
COc1cc(C(=O)N2CCN(C3=NS(=O)(=O)c4ccccc43)CC2)cc(OC)c1OC,i,nt,nt,nt,i,i,nt,nt,
COc1ccc(C=C2NC(=S)NC2=O)cc1,i,i,nt,nt,i,25.1,i,i,
Cc1ccccc1-n1nc(C(=O)c2cccs2)cc(-c2nc3ccccc3[nH]2)c1=N,i,i,i,i,i,23,i,7.4,
CC1CCN(CC(=O)Nc2cc(C(F)(F)F)ccc2Cl)CC1,i,i,i,i,i,21,i,i,
C=C1CC2(OC1=O)c1ccccc1CCc1ccccc12,i,i,nt,nt,i,i,nt,nt,
COc1ccc(NC(=O)NNC(=O)c2cc3ccccc3cc2O)cc1,i,i,i,i,i,21.8,23.0,i,
Cc1cc(N2CCNC[C@H]2C)ccc1N1CCN(Cc2ccccc2)[C@H](C)C1,nt,nt,nt,nt,nt,i,nt,nt,
COc1ccc(NC(=O)C(C2CC2)n2c(=O)c(-c3ccccc3)nc3ccccc32)cc1 (configuration not stated),i,nt,nt,nt,i,i,nt,nt,
C/C(=N/NC(=O)c1ccc2c(c1)OCCO2)c1ccc([N+](=O)[O-])cc1,i,i,i,i,i,23,i,i,
CCOc1ccc(NC(=O)NCc2ccco2)cc1,i,i,i,i,i,i,nt,nt,
CCc1ccccc1NC(=O)c1ccc2nc(N3CCOCC3)sc2c1,i,i,i,i,i,i,nt,nt,
CCc1ccc(OCCNc2cc(N3CCNC(C)C3)ccc2[N+](=O)[O-])cc1 (configuration not stated),i,i,nt,nt,i,26.3,i,i,
COc1ccc(N/N=C/c2c(C(=O)O)ccc3ccccc23)cc1,i,i,i,i,i,19,i,i,
COc1ccc(C(=O)NC(Oc2ccccc2)C(Cl)(Cl)Cl)cc1 (configuration not stated),i,i,nt,i,i,21,i,i,
Cn1c(N)c(C(=O)COC(=O)C2(c3ccc(F)cc3)CCCC2)c(=O)n(C)c1=O,i,i,i,i,i,i,nt,nt,
COc1ccc(C(=O)N2CCCCCC2)cc1OC1CCN(C(C)=O)CC1,i,i,i,i,i,i,nt,nt,
COC(=O)C1CCN(S(=O)(=O)CCNC(=O)c2cccc(OC)c2)CC1,i,i,nt,nt,i,i,nt,nt,
CCCCn1c(-c2nn(C)c(C)c2Cl)n[nH]c1=S,i,i,nt,i,i,20,24,i,

# Source: PubChem BioAssay (several laboratories)
